The source made the active and inactive calls. No cut-off for these calls is given here.
What was measured:
HL-60 [1] = experiment: Antiproliferative activity against human HL60 cells assessed as cell number at 5 uM incubated for 72 hrs by Coulter counting method; format: functional
Procedure, shortened: (§1)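 HL-60 cells in RPMI with 10% heat-inactivated FCS, antibiotics and amphotericin, 37 °C, 5% CO2, seeded in 60 mm dishes. Compound added at 5, 15 or 25 µM for 24, 48 or 72 h. Absolute cell counts taken by Coulter counter and expressed as percentage of untreated control. Mean ± SD of at least three independent experiments; one-way ANOVA with Tukey test, p < 0.05.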

Nucleic Acid [2] = experiment: Binding affinity to calf thymus DNA increase in DNA viscosity at 12 to 60 uM by viscosimetric titration assay; format: nucleic-acid assay; settings: Bos taurus
Procedure, shortened: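 Relative viscosity of ctDNA (3.11 × 10^-8 M) with compound at 12–60 × 10^-6 M was measured by automated microviscometry in a 1.6 mm capillary at 25 °C, in 10 mM Tris, pH 7.4. Solution density was also measured.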

HL-60 [3] = experiment: Antiproliferative activity against human HL60 cells assessed as cell number at 15 uM incubated for 48 hrs by Coulter counting method; format: functional; procedure, shortened: as §1
HL-60 [4] = experiment: Induction of necrosis in human HL60 cells at 5 to 25 uM incubated for 24 hrs by AnnexinV/propidium iodide staining method; format: functional, cell-based
Procedure, shortened: (§2)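 HL-60 cells (1.5 × 10^5) were exposed to compound, then stained 10 min with Annexin V-FITC in HEPES/CaCl2/NaCl binding buffer. Cells were washed, briefly stained with propidium iodide and analysed by flow cytometry for apoptotic and necrotic fractions. Mean ± SD of at least three independent experiments.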

HL-60 [5] = experiment: Induction of necrosis in human HL60 cells at 5 to 25 uM incubated for 48 hrs by AnnexinV/propidium iodide staining method; format: functional, cell-based; procedure, shortened: as §2
HL-60 [6] = experiment: Antiproliferative activity against human HL60 cells assessed as cell number at 5 uM incubated for 24 hrs by Coulter counting method; format: functional; procedure, shortened: as §1
Nucleic Acid [7] = experiment: Binding affinity to calf thymus DNA assessed as melting temperature at 12.4 uM by thermal denaturation study; format: nucleic-acid assay; settings: Bos taurus
HL-60 [8] = experiment: Antiproliferative activity against human HL60 cells assessed as cell number at 25 uM incubated for 24 hrs by Coulter counting method; format: functional; procedure, shortened: as §1
HL-60 [9] = experiment: Induction of apoptosis in human HL60 cells at 5 to 25 uM incubated for 24 hrs by AnnexinV/propidium iodide staining method; format: functional, cell-based
Procedure, shortened: (§3)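 HL-60 cells (1.5 × 10^5) were treated at 5–25 µM for 24, 48 or 72 h and harvested. They were stained with Annexin V-FITC for 10 min in HEPES/CaCl2/NaCl binding buffer, washed, briefly stained with PI (1 mg/mL) and analysed by flow cytometry for apoptosis and necrosis. Mean ± SD, n ≥ 3.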

HL-60 [10] = experiment: Drug uptake in human HL60 cells with normal morphology at 50 uM incubated for 18 hrs by fluorescence microscopy; format: ADME, cell-based; settings: hl-60, 18 h
Procedure, shortened: (§4)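 HL-60 cells were treated with 50 µM compound for 18 h, washed with PBS, resuspended in HBSS and mounted as native slides. Cells were imaged by inverted fluorescence microscopy at 40×, with excitation 360/40 and emission 470/40. The fluorescence channel was merged with brightfield images.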

[11] = target: T1, DNA topoisomerase 1 (Homo sapiens) (UniProt P11387); experiment: Inhibition of human topoisomerase 1 assessed as reduction in pBR322 DNA relaxation of relaxation at 60 uM by DNA unwinding assay
T1 sequence (whole entry): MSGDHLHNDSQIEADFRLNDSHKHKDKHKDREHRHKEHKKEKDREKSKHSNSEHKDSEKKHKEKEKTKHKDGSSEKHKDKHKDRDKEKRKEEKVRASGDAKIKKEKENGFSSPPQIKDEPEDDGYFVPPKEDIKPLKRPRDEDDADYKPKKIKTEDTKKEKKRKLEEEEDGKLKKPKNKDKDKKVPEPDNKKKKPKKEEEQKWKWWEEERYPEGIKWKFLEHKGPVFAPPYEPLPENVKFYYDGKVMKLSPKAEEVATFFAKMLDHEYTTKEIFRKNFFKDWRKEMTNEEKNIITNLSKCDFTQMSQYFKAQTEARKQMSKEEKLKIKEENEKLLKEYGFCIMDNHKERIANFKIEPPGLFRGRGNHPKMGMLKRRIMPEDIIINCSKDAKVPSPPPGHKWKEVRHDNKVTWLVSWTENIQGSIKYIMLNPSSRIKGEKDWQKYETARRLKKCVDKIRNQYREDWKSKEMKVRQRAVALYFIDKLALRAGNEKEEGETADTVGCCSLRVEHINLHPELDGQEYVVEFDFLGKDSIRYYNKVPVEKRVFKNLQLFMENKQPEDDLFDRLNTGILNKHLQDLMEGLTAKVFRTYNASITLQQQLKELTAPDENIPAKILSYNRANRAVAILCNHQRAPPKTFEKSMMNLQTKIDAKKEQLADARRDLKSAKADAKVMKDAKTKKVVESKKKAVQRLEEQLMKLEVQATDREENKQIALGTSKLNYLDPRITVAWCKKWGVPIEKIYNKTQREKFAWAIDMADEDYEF

HL-60 [12] = experiment: Drug uptake in human HL60 cells with necrotic morphology at 50 uM incubated for 18 hrs by fluorescence microscopy; format: ADME, cell-based; settings: hl-60, 18 h; procedure, shortened: as §4
HL-60 [13] = experiment: Antiproliferative activity against human HL60 cells assessed as cell number at 5 uM incubated for 48 hrs by Coulter counting method; format: functional; procedure, shortened: as §1
Nucleic Acid [14] = experiment: Binding affinity to Escherichia coli pUC19 DNA assessed as reduction in DNA mobility to 5 to 80 uM by EMSA; format: nucleic-acid assay
Procedure, shortened: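 Supercoiled pUC19 plasmid incubated with compound at 5, 20, 40, 60 or 80 µM. Native agarose gel electrophoresis run with no ethidium bromide in the gel; band mobility was then read.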

HL-60 [15] = experiment: Induction of caspase-3 activation in human HL60 cells at 25 uM incubated for 72 hrs by FACS assay; format: functional
Procedure, shortened: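 HL-60 cells were treated for 72 h, washed in cold PBS, fixed and permeabilized for 20 min on ice. They were incubated with a FITC anti-active caspase-3 antibody for 30 min at RT and analysed by flow cytometry. Results are the percentage of positively stained cells; mean ± SD, n ≥ 3.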

HL-60 [16] = experiment: Antiproliferative activity against human HL60 cells assessed as cell number at 25 uM incubated for 48 hrs by Coulter counting method; format: functional; procedure, shortened: as §1
HL-60 [17] = experiment: Induction of apoptosis in human HL60 cells at 5 to 25 uM incubated for 48 hrs by AnnexinV/propidium iodide staining method; format: functional, cell-based; procedure, shortened: as §3
HL-60 [18] = experiment: Antiproliferative activity against human HL60 cells assessed as cell number at 15 uM incubated for 24 hrs by Coulter counting method; format: functional; procedure, shortened: as §1
Nucleic Acid [19] = experiment: Binding affinity to calf thymus DNA by spectrofluorimetric titration assay; format: nucleic-acid assay; settings: Bos taurus
Procedure, shortened: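 Fluorescence titration at 25 °C in 0.01 M Tris, pH 7.4. Compound (9.58 × 10^-6 M) was titrated with ctDNA from 0 to 2.57 × 10^-4 M bp, excited at 384 nm, and emission recorded from 400 to 600 nm. K and n were obtained from McGhee–von Hippel fits of Scatchard data.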

HL-60 [20] = experiment: Antiproliferative activity against human HL60 cells assessed as cell number at 15 uM incubated for 72 hrs by Coulter counting method; format: functional; procedure, shortened: as §1
HL-60 [21] = experiment: Induction of caspase-3 activation in human HL60 cells at 5 to 25 uM incubated for 24 to 72 hrs by FACS assay; format: functional, cell-based
Procedure, shortened: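 HL-60 cells (RPMI with 10% heat-inactivated FCS, 37 °C, 5% CO2) were seeded in dishes and treated 24, 48 or 72 h. Cells were fixed and permeabilized 20 min on ice, then stained 30 min at RT with FITC anti-active caspase-3 antibody. Read-out was the percentage of positive cells by flow cytometry. Mean ± SD of at least three independent experiments; ANOVA with Tukey.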

HL-60 [22] = experiment: Antiproliferative activity against human HL60 cells assessed as cell number at 25 uM incubated for 72 hrs by Coulter counting method; format: functional; procedure, shortened: as §1
HL-60 [23] = experiment: Induction of apoptosis in human HL60 cells at 5 to 25 uM incubated for 72 hrs by AnnexinV/propidium iodide staining method; format: functional, cell-based; procedure, shortened: as §3
Nucleic Acid [24] = experiment: Binding affinity to calf thymus DNA at 6.5 uM by CD spectroscopy; format: nucleic-acid assay; settings: Bos taurus
Procedure, shortened: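 CD spectra were recorded in 1 mm quartz cuvettes in 0.01 M Tris, pH 7.4, with 6.52 µM compound and ctDNA. Each spectrum is the mean of three scans after buffer background subtraction.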

HL-60 [25] = experiment: Induction of necrosis in human HL60 cells at 5 to 25 uM incubated for 72 hrs by AnnexinV/propidium iodide staining method; format: functional, cell-based; procedure, shortened: as §2
[26] = target: T1, DNA topoisomerase 1 (Homo sapiens); experiment: Inhibition of human topoisomerase 1 assessed as reduction in pBR322 DNA relaxation of relaxation at 5 uM by DNA unwinding assay
Nucleic Acid [27] = experiment: Binding affinity to calf thymus DNA assessed as hypochromacity at 12.8 uM by UV-visible absorption spectroscopy; settings: Bos taurus

Activity (Nucleic Acid [2]) | Tm (Nucleic Acid [7]) | Topoisomerase 1 inhibition (active/inactive) [11] | Activity (Nucleic Acid [14]) | K (Nucleic Acid [19]) | Activity (Nucleic Acid [24]) | Activity [26] | Activity (Nucleic Acid [27]) | Structure (SMILES) | also measured
Active | 88 °C | Active | inactive | 2.36 ×10⁵ /M | Active | Active | 31% | CCCCCNC(=N)Nc1ccc2cc3ccc(NC(=N)NCCCCC)cc3nc2c1.Cl.Cl.O | Activity (HL-60 [1]): 83.3%; Activity (HL-60 [3]): 77.14%; Activity (HL-60 [4]): inactive; Activity (HL-60 [5]): inactive; Activity (HL-60 [6]): 76.19%; Activity (HL-60 [8]): 78.32%; Activity (HL-60 [9]): inactive; Drug uptake (HL-60 [10]): Active; Drug uptake (HL-60 [12]): Active; Activity (HL-60 [13]): 81.9%; Activity (HL-60 [15]): 46.8%; Activity (HL-60 [16]): 67.98%; Activity (HL-60 [17]): inactive; Activity (HL-60 [18]): 75.2%; Activity (HL-60 [20]): 54.4%; Activity (HL-60 [21]): inactive; Activity (HL-60 [22]): 48.67%; Activity (HL-60 [23]): inactive; Activity (HL-60 [25]): inactive
Active | 85 °C | Active | Active | 5.01 ×10⁵ /M | Active | Active | 32% | CCCNC(=N)Nc1ccc2cc3ccc(NC(=N)NCCC)cc3nc2c1 | 
Active | 86 °C | Active | Active | 4.25 ×10⁵ /M | Active | Active | 17% | CCCCNC(=N)Nc1ccc2cc3ccc(NC(=N)NCCCC)cc3nc2c1 | 
